The values below come from ChEMBL document CHEMBL4828755, “A sulfonyl fluoride derivative inhibits EGFRL858R/T790M/C797S by covalent modification of the catalytic lysine” (Eur J Med Chem, 2021).

In general, inhibition refers to the percentage by which the read-out fell short of the control. As a reminder, the IC50 is the concentration needed to halve the response being measured.

Molecules are shown by their SMILES. Active and inactive are the calls of the source. No cut-off for these calls is given here. A value given as a limit tells only on which side of the number the result lay.

Assay [1] has as its target T1, Inhibitor of nuclear factor kappa-B kinase subunit beta (Homo sapiens) (UniProt O14920).
T1 sequence (whole entry): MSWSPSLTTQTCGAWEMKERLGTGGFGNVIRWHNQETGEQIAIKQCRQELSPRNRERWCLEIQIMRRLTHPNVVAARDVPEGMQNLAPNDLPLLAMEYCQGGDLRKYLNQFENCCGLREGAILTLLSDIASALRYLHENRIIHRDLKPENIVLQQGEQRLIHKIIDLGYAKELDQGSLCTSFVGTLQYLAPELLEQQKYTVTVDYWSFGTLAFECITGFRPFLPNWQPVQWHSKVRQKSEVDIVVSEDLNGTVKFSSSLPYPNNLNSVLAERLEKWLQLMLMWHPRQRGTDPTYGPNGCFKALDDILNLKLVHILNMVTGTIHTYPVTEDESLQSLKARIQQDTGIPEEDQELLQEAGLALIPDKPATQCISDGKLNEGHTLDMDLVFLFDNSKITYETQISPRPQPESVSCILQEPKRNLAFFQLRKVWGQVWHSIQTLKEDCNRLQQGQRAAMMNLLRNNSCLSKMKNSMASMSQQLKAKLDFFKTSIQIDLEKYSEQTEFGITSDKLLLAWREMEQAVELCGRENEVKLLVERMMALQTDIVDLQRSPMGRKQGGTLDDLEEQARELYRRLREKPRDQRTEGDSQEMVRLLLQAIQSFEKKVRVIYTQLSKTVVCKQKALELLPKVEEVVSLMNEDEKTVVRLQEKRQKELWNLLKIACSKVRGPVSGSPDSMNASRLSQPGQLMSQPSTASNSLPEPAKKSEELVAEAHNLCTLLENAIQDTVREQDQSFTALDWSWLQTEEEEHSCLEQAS
The assay is described as follows: Inhibition of GST-tagged human full length recombinant IKKbeta expressed in baculovirus expression system at 100 to 1000 nM by Z'-LYTE assay. The following applies: dose 100-1000 nM.

Assay [2] concerns the target Mitogen-activated protein kinase 3 (Homo sapiens) (UniProt P27361). As to the kind of experiment: Inhibition of GST-tagged human full length recombinant ERK1 expressed in Escherichia coli at 100 to 1000 nM by Z'-LYTE assay. The following applies: dose 100-1000 nM.
Assay [3] addresses Rho-associated protein kinase 1 (Homo sapiens) (UniProt Q13464). As to the kind of experiment: Inhibition of GST-tagged human recombinant ROCK1 (1 to 535 residues) expressed in baculovirus expression system at 100 to 1000 nM by Z'-LYTE assay. The following applies: dose 100-1000 nM.
Assay [4] deals with Epidermal growth factor receptor (Homo sapiens), P00533 [UNDEFINED MUTATION]. The assay is described as follows: Inhibition of EGFR del19/T790M/C797S triple mutant (unknown origin) using fluoresceine-labelled poly-GT peptide as substrate up to 10 uM preincubated with enzyme for 3 hrs followed by substrate and ATP addition by TR-FRET assay. The following applies: dose microM <=10, time 3.0 hrs. Background: In TR-FRET formats the signal depends on donor and acceptor labels being close together.

For assay [5], the system named is Epidermal growth factor receptor (Homo sapiens), P00533 [L858R,T790M,C797S]. The assay is described as follows: Covalent binding affinity to recombinant EGFR L858R/T790M/C797S triple mutant (unknown origin) assessed as Lys745 sulfonylation in tryptic digested peptide IPVAIK745ELR at enzyme:compound molar concentration ratio of 1:5 incubated for 1 hr and measured following tryptic digestion by isotopic profiling analysis. The gist of the method: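 Recombinant triple-mutant EGFR co-incubated with inhibitor at 1:5 molar ratio for 1 h in Kinase Buffer A (50 mM HEPES pH 7.5, 10 mM MgCl2, 1 mM EGTA, 0.01% Brij-35); DMSO vehicle control. Reduced with DTT (15 min, 60°C), alkylated with iodoacetamide, trypsin-digested overnight at 37°C (1:10 trypsin:protein), C18 cleanup, analysed by LC-HRMS in ESI positive mode.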

Assay [6] deals with T2, Epidermal growth factor receptor (Homo sapiens, UniProt P00533). The format is ADME.
The target in assay [7] is T2, Epidermal growth factor receptor. Format: ADME. The source holds these as a separate data set.
The target of assay [8] is T3, Aurora kinase A (Homo sapiens) (UniProt O14965).
T3 sequence (whole entry): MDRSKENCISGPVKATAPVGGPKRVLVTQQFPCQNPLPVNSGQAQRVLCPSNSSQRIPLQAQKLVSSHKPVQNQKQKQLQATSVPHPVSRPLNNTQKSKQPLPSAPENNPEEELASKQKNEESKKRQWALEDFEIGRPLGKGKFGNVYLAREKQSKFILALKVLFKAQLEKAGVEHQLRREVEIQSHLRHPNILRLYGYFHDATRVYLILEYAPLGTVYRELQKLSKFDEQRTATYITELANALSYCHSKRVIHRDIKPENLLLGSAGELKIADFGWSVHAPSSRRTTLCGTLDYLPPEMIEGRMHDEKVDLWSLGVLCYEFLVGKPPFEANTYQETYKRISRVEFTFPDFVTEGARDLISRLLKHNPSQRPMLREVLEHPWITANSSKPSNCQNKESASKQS
As to the kind of experiment: Inhibition of His-tagged human full length recombinant AURKA expressed in baculovirus expression system at 1 uM by Z'-LYTE assay. Summed up: (§1)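 Z'-LYTE FRET kinase panel; phosphorylation of a reference peptide measured with ATP at each enzyme's Km. Compounds tested in 1% DMSO at 0.1 and/or 1 μM. Values are means of two independent experiments with standard deviations.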

In assay [9] the target is Rho-associated protein kinase 1 (Homo sapiens) (UniProt Q13464). As to the kind of experiment: Inhibition of GST-tagged human recombinant ROCK1 (1 to 535 residues) expressed in baculovirus expression system at 1 uM by Z'-LYTE assay. The gist of the method: as §1
Rho-associated protein kinase 1 (Homo sapiens), sequence (Q13464 2-1354 limits assumed): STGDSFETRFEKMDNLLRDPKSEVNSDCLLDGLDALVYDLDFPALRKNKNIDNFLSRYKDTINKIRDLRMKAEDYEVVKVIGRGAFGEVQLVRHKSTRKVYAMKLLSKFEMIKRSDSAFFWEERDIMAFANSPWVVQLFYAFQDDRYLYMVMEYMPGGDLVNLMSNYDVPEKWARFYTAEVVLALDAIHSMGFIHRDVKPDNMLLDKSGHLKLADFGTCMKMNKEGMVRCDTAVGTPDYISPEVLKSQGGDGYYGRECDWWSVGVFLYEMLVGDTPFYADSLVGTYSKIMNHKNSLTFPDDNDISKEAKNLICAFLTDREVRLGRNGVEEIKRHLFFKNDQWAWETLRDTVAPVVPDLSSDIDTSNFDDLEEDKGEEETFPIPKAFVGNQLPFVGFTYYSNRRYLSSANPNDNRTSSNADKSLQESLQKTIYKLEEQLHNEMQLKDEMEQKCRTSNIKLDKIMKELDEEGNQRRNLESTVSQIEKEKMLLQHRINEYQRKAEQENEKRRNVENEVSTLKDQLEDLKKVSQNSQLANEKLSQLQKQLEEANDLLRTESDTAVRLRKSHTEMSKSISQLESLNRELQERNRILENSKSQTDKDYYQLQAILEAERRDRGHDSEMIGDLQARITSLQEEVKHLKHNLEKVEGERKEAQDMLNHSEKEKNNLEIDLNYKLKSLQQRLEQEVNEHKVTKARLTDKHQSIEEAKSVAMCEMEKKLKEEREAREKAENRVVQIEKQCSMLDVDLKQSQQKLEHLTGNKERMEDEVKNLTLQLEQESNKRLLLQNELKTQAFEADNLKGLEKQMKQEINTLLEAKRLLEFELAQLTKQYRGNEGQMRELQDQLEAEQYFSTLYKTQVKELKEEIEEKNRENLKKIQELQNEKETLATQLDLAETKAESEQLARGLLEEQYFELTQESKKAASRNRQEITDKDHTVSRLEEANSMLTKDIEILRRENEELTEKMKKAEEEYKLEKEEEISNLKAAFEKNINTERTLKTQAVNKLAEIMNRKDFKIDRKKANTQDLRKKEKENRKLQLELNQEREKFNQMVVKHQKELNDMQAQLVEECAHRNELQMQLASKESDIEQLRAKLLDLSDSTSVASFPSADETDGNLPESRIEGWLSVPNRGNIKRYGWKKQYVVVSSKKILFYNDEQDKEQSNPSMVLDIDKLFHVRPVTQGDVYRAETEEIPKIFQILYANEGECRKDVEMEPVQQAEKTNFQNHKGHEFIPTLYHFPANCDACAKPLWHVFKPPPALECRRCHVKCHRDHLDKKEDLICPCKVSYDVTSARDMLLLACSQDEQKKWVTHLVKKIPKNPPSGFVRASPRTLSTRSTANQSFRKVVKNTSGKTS
Assay [10] deals with Mitogen-activated protein kinase 3 (Homo sapiens) (UniProt P27361). The assay is described as follows: Inhibition of GST-tagged human full length recombinant ERK1 expressed in Escherichia coli at 1 uM by Z'-LYTE assay. The gist of the method:
as §1

The target in assay [11] is T4, Epidermal growth factor receptor (Homo sapiens, UniProt P00533, C797S/L858R/T790M). The assay is described as follows: Inhibition of EGFR L858R/T790M/C797S triple mutant (unknown origin) using […] preincubated with enzyme and ATP at Km for 3 hrs followed by substrate addition and measured after 1 hr by TR-FRET assay.
Assay [12] deals with Mitogen-activated protein kinase 14 (Homo sapiens) (UniProt Q16539). The assay is described as follows: Inhibition of GST-tagged human full length recombinant p38 alpha expressed in Escherichia coli at 1 uM by Z'-LYTE assay. Summed up:
as §1

Assay [13] has as its target Tyrosine-protein kinase Lck (Homo sapiens) (UniProt P06239). The assay is described as follows: Inhibition of human recombinant LCK at 1 uM by Z'-LYTE assay. Summed up:
as §1

The target in assay [14] is T4, Epidermal growth factor receptor. As to the kind of experiment: Inhibition of EGFR L858R/T790M/C797S triple mutant (unknown origin) using […] preincubated with enzyme and ATP at 10XKm for 3 hrs followed by substrate addition and measured after 1 hr by TR-FRET assay.
Assay [15] has as its target Cyclin-dependent kinase 2 (Homo sapiens) (UniProt P24941). As to the kind of experiment: Inhibition of human recombinant CDK2 at 1 uM by Z'-LYTE assay. Summed up:
as §1

Assay [16] has as its target Tyrosine-protein kinase JAK1 (Homo sapiens) (UniProt P23458). As to the kind of experiment: Inhibition of GST-tagged human recombinant JAK1 (866 to 1154 residues) expressed in baculovirus expression system at 1 uM by Z'-LYTE assay. Summed up:
as §1

Mitogen-activated protein kinase 3 (Homo sapiens), sequence (P27361 whole entry, the tested form may be a part): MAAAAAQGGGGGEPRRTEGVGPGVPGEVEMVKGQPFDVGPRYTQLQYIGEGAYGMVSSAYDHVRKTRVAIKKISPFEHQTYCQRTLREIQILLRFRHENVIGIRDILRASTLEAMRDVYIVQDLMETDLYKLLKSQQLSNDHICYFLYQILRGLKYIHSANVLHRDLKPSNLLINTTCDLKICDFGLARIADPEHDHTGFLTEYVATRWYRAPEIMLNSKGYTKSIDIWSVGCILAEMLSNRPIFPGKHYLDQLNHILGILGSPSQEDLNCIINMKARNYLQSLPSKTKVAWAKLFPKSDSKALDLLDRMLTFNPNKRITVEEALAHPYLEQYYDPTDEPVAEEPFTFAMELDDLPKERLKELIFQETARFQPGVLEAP
Tyrosine-protein kinase Lck (Homo sapiens), sequence (P06239 2-509 limits assumed): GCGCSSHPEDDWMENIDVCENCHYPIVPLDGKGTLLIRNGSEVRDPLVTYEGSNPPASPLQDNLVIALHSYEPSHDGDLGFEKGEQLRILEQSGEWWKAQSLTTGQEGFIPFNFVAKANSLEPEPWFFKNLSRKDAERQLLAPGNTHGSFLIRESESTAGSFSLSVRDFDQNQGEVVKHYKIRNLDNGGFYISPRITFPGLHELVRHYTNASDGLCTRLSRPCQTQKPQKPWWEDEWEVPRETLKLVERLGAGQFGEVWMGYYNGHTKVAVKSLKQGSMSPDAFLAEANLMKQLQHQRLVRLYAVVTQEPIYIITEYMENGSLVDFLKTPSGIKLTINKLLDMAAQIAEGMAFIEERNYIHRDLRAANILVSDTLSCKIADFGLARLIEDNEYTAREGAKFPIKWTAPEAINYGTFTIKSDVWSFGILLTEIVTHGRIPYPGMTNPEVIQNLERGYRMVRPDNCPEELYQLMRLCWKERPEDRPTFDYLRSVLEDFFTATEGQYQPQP
Tyrosine-protein kinase JAK1 (Homo sapiens), sequence (P23458 whole entry, the tested form may be a part): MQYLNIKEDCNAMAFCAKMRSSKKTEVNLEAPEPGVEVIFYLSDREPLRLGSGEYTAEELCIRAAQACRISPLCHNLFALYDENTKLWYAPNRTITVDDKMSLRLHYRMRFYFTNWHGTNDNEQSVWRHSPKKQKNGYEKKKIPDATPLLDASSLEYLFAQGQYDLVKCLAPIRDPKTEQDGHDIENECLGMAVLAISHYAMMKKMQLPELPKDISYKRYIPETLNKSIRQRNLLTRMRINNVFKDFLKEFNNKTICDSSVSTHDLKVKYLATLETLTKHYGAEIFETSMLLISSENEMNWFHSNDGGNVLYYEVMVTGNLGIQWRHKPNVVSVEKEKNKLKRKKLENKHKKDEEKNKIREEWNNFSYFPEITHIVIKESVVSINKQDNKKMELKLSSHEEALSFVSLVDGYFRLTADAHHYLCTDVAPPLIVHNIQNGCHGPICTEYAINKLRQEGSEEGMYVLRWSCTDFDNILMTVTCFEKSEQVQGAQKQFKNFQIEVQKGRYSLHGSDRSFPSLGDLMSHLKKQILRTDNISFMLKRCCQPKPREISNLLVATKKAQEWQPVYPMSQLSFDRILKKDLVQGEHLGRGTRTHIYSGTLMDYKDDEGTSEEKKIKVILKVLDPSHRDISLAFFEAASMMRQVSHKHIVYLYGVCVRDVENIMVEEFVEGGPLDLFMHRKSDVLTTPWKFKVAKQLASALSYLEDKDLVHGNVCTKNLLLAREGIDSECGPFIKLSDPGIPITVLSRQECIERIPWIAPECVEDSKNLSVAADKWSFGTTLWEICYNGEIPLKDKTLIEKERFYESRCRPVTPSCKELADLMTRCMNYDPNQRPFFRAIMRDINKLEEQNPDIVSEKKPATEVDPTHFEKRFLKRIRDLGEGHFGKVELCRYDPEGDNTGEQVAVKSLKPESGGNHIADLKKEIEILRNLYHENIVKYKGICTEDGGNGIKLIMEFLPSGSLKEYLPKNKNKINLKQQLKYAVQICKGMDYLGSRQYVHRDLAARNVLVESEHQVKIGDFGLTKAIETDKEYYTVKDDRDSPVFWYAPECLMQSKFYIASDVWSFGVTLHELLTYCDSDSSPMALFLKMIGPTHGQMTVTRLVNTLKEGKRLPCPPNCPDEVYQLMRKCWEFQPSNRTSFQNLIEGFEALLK
Mitogen-activated protein kinase 14 (Homo sapiens), sequence (Q16539 whole entry): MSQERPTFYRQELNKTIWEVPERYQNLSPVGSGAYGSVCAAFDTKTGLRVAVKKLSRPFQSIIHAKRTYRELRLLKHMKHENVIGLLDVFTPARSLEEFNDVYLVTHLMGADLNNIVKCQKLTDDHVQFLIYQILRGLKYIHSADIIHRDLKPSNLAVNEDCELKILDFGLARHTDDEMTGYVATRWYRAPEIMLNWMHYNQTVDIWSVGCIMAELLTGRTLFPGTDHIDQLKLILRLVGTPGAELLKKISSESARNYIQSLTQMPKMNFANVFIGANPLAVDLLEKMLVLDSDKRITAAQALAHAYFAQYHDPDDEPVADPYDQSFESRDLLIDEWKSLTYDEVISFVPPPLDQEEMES

Turning to `C#CCNC(=O)c1cc(Nc2cc(C3CC3)[nH]n2)nc(N2CCN(Cc3ccc(S(=O)(=O)F)cc3)CC2)n1`, the inhibition result in assay [1], in assay [2], in assay [3] and in assay [4] was “inactive” each time.

Take `COc1cc(N2CCN(C(C)=O)CC2)ccc1Nc1ncc(Cl)c(Nc2ccc(NCc3ccc(S(=O)(=O)F)cc3)cc2)n1`: the outcome in assay [5] was Active. Besides, the IC50 came to 210 nM in [6], 30 nM in assay [7], 2.8 nM in assay [11] and 23 nM in assay [14]. Also, the inhibition in [8] was 100%; in assay [9], less than 25%; in assay [10], less than 25%; in [12], less than 25%; in [13], 100%; in assay [15] it was 100%. In assay [16], the inhibition result is “Active”.
